Active and inactive are the calls of the source. No cut-off for these calls is given here.
Experiments:
Homo sapiens = species: Homo sapiens; test: Selectivity ratio of Ki for human CB1 receptor to Ki for human CB2 receptor
Cannabinoid receptor 2 [1] = target: T1, Cannabinoid receptor 2 (Homo sapiens, UniProt P34972); test: Agonist activity at human CB2 receptor expressed in CHO cells assessed as inhibition of forskolin-induced cAMP production at 2 uM relative to control; type: functional, cell-based
T1 sequence (P34972 whole entry): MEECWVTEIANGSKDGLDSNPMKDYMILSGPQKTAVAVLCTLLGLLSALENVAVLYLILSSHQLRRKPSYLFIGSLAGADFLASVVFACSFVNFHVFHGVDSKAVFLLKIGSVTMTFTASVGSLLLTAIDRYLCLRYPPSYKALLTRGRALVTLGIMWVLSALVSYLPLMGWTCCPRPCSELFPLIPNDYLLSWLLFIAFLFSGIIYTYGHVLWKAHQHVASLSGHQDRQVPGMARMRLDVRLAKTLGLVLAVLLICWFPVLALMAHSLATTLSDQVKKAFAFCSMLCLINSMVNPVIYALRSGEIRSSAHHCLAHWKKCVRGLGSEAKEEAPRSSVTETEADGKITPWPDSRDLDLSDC
Summary of the method: (§1)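 Forskolin-induced cAMP production measured in human CB2-expressing CHO cells. Emax is the maximum inhibition rate of cAMP production at the indicated concentration.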

Cannabinoid receptor 2 [2] = target: T1, Cannabinoid receptor 2; test: Agonist activity at human CB2 receptor expressed in CHO cells assessed as inhibition of forskolin-induced cAMP production; type: functional, cell-based
Summary of the method: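 Functional readout is inhibition of forskolin-evoked cAMP accumulation in CHO cells expressing human CB2. IC50 determined from more than four duplicate assay points. Between-day coefficient of variation is 0.63.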

Cannabinoid receptor 1 = Cannabinoid receptor 1 (Homo sapiens, UniProt P21554); test: Displacement of [3H]-CP-55,940 from human CB1 receptor expressed in CHO cell membranes
Cannabinoid receptor 1, sequence (P21554 whole entry): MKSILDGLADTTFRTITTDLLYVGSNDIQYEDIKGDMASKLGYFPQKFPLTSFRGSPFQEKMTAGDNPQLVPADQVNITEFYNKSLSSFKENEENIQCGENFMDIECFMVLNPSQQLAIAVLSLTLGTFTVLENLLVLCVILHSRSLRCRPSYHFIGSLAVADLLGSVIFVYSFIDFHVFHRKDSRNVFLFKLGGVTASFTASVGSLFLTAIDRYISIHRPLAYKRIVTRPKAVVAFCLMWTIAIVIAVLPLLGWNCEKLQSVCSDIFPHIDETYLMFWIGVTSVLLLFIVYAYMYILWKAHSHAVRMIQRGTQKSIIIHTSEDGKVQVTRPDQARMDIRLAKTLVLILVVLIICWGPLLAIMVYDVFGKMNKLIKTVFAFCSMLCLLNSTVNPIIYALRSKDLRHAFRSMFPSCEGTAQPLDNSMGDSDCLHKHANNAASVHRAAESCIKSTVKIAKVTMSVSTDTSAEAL
Summary of the method: (§2)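 Competition binding against [3H]-CP-55,940 on membranes from CHO cells stably expressing recombinant human CB1 or CB2. Between-day coefficient of variation is 0.24 for CB1 and 0.53 for CB2.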

Cannabinoid receptor 2 [3] = target: T1, Cannabinoid receptor 2; test: Displacement of [3H]-CP-55,940 from human CB2 receptor expressed in CHO cell membranes; summary of the method: as §2
[4] = target: Cannabinoid receptor 2 (Mus musculus) (UniProt P47936); test: Displacement of [3H]-CP-55,940 from mouse spleen CB2 receptor expressed in CHO cell membranes
Cannabinoid receptor 2 (Mus musculus), sequence (P47936 whole entry): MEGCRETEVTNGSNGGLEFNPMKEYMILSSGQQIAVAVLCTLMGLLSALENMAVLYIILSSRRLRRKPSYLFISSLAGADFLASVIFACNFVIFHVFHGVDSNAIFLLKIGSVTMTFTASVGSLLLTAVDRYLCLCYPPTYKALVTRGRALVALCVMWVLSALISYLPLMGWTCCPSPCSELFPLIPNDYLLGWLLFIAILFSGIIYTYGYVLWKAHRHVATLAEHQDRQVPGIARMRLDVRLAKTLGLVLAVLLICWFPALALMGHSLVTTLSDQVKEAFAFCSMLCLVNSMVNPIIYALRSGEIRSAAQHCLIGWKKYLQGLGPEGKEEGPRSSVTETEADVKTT

Mus musculus [5] = test: Toxicity in po dosed ICR mouse assessed as decrease in locomotor activity at 100 mg/kg, po; type: organism-based; parameters: dose 100 mg/kg, route oral; settings: in vivo
Mus musculus [6] = test: Oral bioavailability in mouse at 30 mg/kg; type: ADME, organism-based; settings: in vivo
Mus musculus [7] = test: Antipruritic activity in ICR mouse assessed as inhibition of compound 48/80-induced scratching-behavior at 100 mg/kg, po administered once before challenge relative to control; type: functional
Summary of the method: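 Female ICR mice had their backs clipped. Compound was given orally once (n = 6) in sesame oil or 0.5% methylcellulose. Scratching bouts at the site by hind paws were counted for 30 min. Result compared with the vehicle group by Dunnett's t-test (p<0.05).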

[8] = Cmax in mouse at 30 mg/kg, po; type: ADME, organism-based; parameters: dose 30 mg/kg, route oral; settings: in vivo
Mus musculus [9] = test: AUC in mouse at 30 mg/kg, po; type: ADME, organism-based, Plasma; parameters: dose 30 mg/kg, route oral; settings: in vivo
[10] = Half life in mouse at 2 mg/kg, iv; type: ADME, organism-based; parameters: dose 2 mg/kg, route intravenous; settings: in vivo
[11] = Volume of distribution at steady state in mouse at 2 mg/kg, iv; type: ADME, organism-based; parameters: dose 2 mg/kg, route intravenous; settings: in vivo, read-out: Vdss
Cannabinoid receptor 2 [12] = target: T1, Cannabinoid receptor 2; test: Agonist activity at human CB2 receptor expressed in CHO cells assessed as inhibition of forskolin-induced cAMP production at 0.2 uM relative to control; type: functional, cell-based; summary of the method: as §1
[13] = Half life in mouse at 1 mg/kg, iv; type: ADME, organism-based; parameters: dose 1 mg/kg, route intravenous; settings: in vivo
[14] = Total plasma clearance in mouse at 1 mg/kg, iv; type: ADME, organism-based; parameters: dose 1 mg/kg, route intravenous
[15] = Volume of distribution at steady state in mouse at 1 mg/kg, iv; type: ADME, organism-based; parameters: dose 1 mg/kg, route intravenous; settings: in vivo, read-out: Vdss
Cannabinoid receptor 2 [16] = target: T1, Cannabinoid receptor 2; test: Agonist activity at human CB2 receptor expressed in CHO cells assessed as inhibition of forskolin-induced cAMP production at 0.02 uM relative to control; type: functional, cell-based; summary of the method: as §1

SMILES | Ratio Ki (Homo sapiens) | Ki (Cannabinoid receptor 1) [µM] | Ki (Cannabinoid receptor 2 [3]) [µM] | also measured
CCCCn1c2c(cc(C(=O)NC(C)C)c1=O)CCCCCC2 | 148 | 0.591 | 0.004 | Emax (Cannabinoid receptor 2 [1]): 92%; IC50 (Cannabinoid receptor 2 [2]): 0.0025 µM
O=C(NCc1ccccc1)c1cc2c(n(CCCN3CCOCC3)c1=O)CCCCCC2 |  |  | 0.209 | 
CCCCn1c(C)c(C)cc(NC(=O)Nc2ccccc2)c1=O |  |  | > 5 | 
CCCCn1c2c(cc(C(=O)NCc3ccccc3)c1=O)CCCCCC2 | 593 |  |  | Activity [4]: Active; Activity (Mus musculus [5]): Non-toxic; F (Mus musculus [6]): 25%; inhibition in vivo at 100 mg/kg (Mus musculus [7]): 81%; Cmax [8]: 0.168 µg/mL; AUC (Mus musculus [9]): 0.39 µg·h/mL; half-life [10]: 16.8 min; Vd [11]: 2.29 L/kg; Emax (Cannabinoid receptor 2 [12]): 100%
CCCCn1c2c(cc(C(=O)NC3CCCCC3)c1=O)CCCCCC2 | 95 |  |  | Activity [4]: Active; half-life [13]: 18 min; clearance [14]: 2.1 L/h/kg; Vd [15]: 0.89 L/kg; Emax (Cannabinoid receptor 2 [16]): 98%; IC50 (Cannabinoid receptor 2 [2]): < 0.0002 µM
CCCCn1c2c(cc(C(=O)NC3CCN(C)CC3)c1=O)CCCCCC2 |  |  | 0.147 | 
CC(C)CCn1c2c(cc(C(=O)NCc3ccccc3)c1=O)CCCCCC2 | 10 | 0.009 | 0.0009 | 
CCCCn1c2c(cc(C(N)=O)c1=O)CCCCCC2 | > 125 | > 5 | 0.04 | 
CCCCn1c2c(cc(C(=O)NCc3ccccc3)c1=O)CCCC2 | 44 | 0.746 | 0.017 | Emax (Cannabinoid receptor 2 [1]): 76%; IC50 (Cannabinoid receptor 2 [2]): 0.017 µM
CCCCn1c(CC)c(C)cc(C(=O)NCc2ccccc2)c1=O | 16 | 0.322 | 0.02 | 
CCCCn1c2c(cc(C(=O)NC(C)(C)c3ccccc3)c1=O)CCCCCC2 |  |  |  | IC50 (Cannabinoid receptor 2 [2]): 0.0002 µM
CCCCn1c2c(cc(C(=O)NCCc3ccccc3)c1=O)CCCCCC2 | 568 |  |  | Emax (Cannabinoid receptor 2 [12]): 98%
CCCCn1c2c(cc(C(=O)NCc3ccccc3)c1=O)COCC2 |  |  | 0.204 | 
CCCCn1c(C)c(C)cc(NS(=O)(=O)c2ccccc2)c1=O |  |  | > 5 | 
CCCCn1c2c(cc(C(=O)NCc3ccccc3)c1=O)CCC2 | 8.9 | 0.143 | 0.016 | Emax (Cannabinoid receptor 2 [1]): 83%
CCCCn1c(C)c(C)cc(C(=O)NCc2ccccc2)c1=O |  | 0.606 | 0.066 | 
